{
  "source": "paper PMC8647718",
  "about": "(Free radical biology & medicine, 2020)",
  "key": {"[1]": {"tested_on": "AhR", "assay": "AhR-luciferase", "format": "cell-based, mouse", "details": "for AhR activation CQ (concentration of quadrupling): H1L6.1c3 cells, luciferase fold vs DMSO normalized to viability"}, "[2]": {"tested_on": "Nrf2", "assay": "ARE-luciferase reporter assay in HepG2-ARE cells", "format": "cell-based", "details": "24 h, 0–25 μM, (−) = concentration range tested did not quadruple Nrf2 activation"}, "[3]": {"tested_on": "Nrf2", "details": "HT-29 cells, 10 μM; cited from earlier work"}, "[4]": {"tested_on": "AhR", "assay": "AhR nuclear translocation, immunoblot of nuclear proteins in HT-29 cells", "format": "cell-based, human", "details": "HT-29, 1 h; GarD 12.5 μM, FICZ 0.5 μM", "how_it_was_run": "(§1)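 HT-29 cells exposed to test compound at 12.5 μM, with tBHQ 50 μM or FICZ 0.5 μM as reference activators, over a 6-h time course. Cytosolic and nuclear fractions were collected at set time points, quantified by BCA, and resolved by SDS-PAGE. Blots were probed for AhR or Nrf2, with densities normalised to β-actin or lamin A/C. At least three independent experiments; mean ± SD.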"}, "[5]": {"tested_on": "Cyp1a1", "assay": "Cyp1a1 protein level, immunoblot of HT-29 cell lysates", "format": "cell-based, human", "details": "HT-29, 24 h; GarD 12.5 μM, FICZ 500 nM", "how_it_was_run": "(§2)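 HT-29 cells treated for 24 h with test compound, tBHQ 50 μM or FICZ 0.5 μM as references. Densities were normalised to β-actin. Mean ± SD of triplicate experiments; one-way ANOVA with Tukey test, P ≤ 0.05.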"}, "[6]": {"tested_on": "AhR", "assay": "AhR protein level, immunoblot of HT-29 cell lysates", "format": "cell-based, human", "details": "HT-29, 24 h; GarD 12.5 μM, FICZ 500 nM", "how_it_was_run": "as §2"}, "[7]": {"tested_on": "HT-29 monolayers", "assay": "In vitro permeability assay of FITC-dextran through HT-29 monolayers", "format": "cell-based, human", "details": "HT-29 transwell, GarD 6.25 or 12.5 μM pretreatment 6 h, 100 μM tBHP 16 h", "how_it_was_run": "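HT-29 cells seeded at 1.5 × 10^5 cells/cm2 on transwell inserts and differentiated; only monolayers with TEER above 200 […] were used. Test compound was added apically for 6 h, then 100 μM tBHP for 16 h. Apical 4 kDa FITC-dextran (0.5 mg mL−1 in HBSS/HEPES), HBSS basolateral. Basolateral samples at 0.5–4 h read at 485/530 nm; % of control.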"}, "[8]": {"tested_on": "ZO-2, ZO-3, claudin-1 and claudin-4", "assay": "Other TJ proteins, immunoblot in HT-29 cells", "format": "cell-based, human", "details": "HT-29, GarD 0–25 μM, data not shown"}, "[9]": {"tested_on": "HT-29 cells", "assay": "Total intracellular ROS", "format": "cell-based, human", "details": "HT-29, 12 h; GarD 25 μM, tBHP 25 μM (positive control)"}, "[10]": {"tested_on": "Nrf2", "assay": "Nrf2 nuclear translocation, immunoblot of nuclear proteins in HT-29 cells", "format": "cell-based, human", "details": "HT-29, 1 h; GarD 12.5 μM, tBHQ 50 μM", "how_it_was_run": "as §1"}, "[11]": {"tested_on": "occludin", "assay": "Occludin tight junction protein level, immunoblot in HT-29 cells", "format": "cell-based, human", "details": "HT-29, GarD 0–25 μM, 24 h"}, "[12]": {"tested_on": "HepG2-ARE cells", "assay": "MTT cell viability assay in HepG2-ARE cells", "format": "cell-based", "details": "read-out: Nrf2 activation IC50 (cell viability reduced by half)"}, "[13]": {"tested_on": "heme oxygenase-1 (HO-1)", "assay": "HO-1 protein level, immunoblot of HT-29 whole cell lysates", "format": "cell-based, human", "details": "GarD 0–25 μM, 24 h", "how_it_was_run": "as §2"}, "[14]": {"tested_on": "Nrf2", "assay": "Total Nrf2 protein level, immunoblot of HT-29 whole cell lysates", "format": "cell-based, human", "details": "GarD 0–25 μM, 24 h", "how_it_was_run": "as §2"}, "[15]": {"tested_on": "HT-29 cells", "assay": "tBHP-induced ROS production", "format": "cell-based, human"}, "[16]": {"tested_on": "ZO-1", "assay": "ZO-1 tight junction protein level, immunoblot in HT-29 cells", "format": "cell-based, human", "details": "HT-29, GarD 0–25 μM, 24 h"}, "[17]": {"tested_on": "H1L6.1c3 cells", "assay": "MTT cell viability assay in H1L6.1c3 cells", "details": "for IC50: Mus musculus, read-out: AhR activation IC50 (cell viability reduced by half)"}, "[18]": {"tested_on": "ZO-1", "assay": "ZO-1 immunofluorescence microscopy in HT-29 cells", "format": "cell-based, human"}, "[19]": {"tested_on": "occludin", "assay": "tBHP oxidative stress-induced TJ disruption, occludin immunoblot in HT-29 cells", "format": "cell-based, human", "details": "HT-29, tBHP 50 μM, 16 h"}, "[20]": {"tested_on": "claudin-1", "assay": "tBHP oxidative stress-induced TJ disruption, claudin-1 immunoblot in HT-29 cells", "format": "cell-based, human", "details": "HT-29, tBHP 50 μM, 16 h"}, "[21]": {"tested_on": "ZO-1", "assay": "tBHP oxidative stress-induced TJ disruption, ZO-1 immunoblot in HT-29 cells", "format": "cell-based, human", "details": "HT-29, tBHP 50 μM, 16 h"}},
  "note": "Values joined by “and” are separate entries in the source; they are usually repeats but may differ in a detail not shown here. Identical values can stand only once.",
  "data": [
    {"smiles": "CC(C)=CCc1c(O)c(CC=C(C)C)c2oc3c(O)cccc3c(=O)c2c1O", "note": "[Compound 1, 8-desoxygartanin]", "values": [
      {"measurement": "AhR activation CQ (concentration of quadrupling)", "setting": "[1]; 24 h", "value": "0.162 ± 0.001", "unit": "µM"},
      {"measurement": "Nrf2 activation CQ (concentration of quadrupling)", "setting": "[2]", "value": "22.19 ± 1.24", "unit": "µM"}
    ]},
    {"smiles": "C[S+]([O-])CCCCN=C=S", "note": "(stereo not shown) [sulforaphane]", "values": [
      {"measurement": "induction of Nrf2 relative to the control", "setting": "[3]", "value": 200, "unit": "%"}
    ]},
    {"smiles": "O=Cc1c2[nH]c3ccccc3c2cc2[nH]c3ccccc3c12", "note": "[FICZ, 6-formylindolo[3,2-b] carbazole, reference compound]", "values": [
      {"measurement": "nuclear AhR accumulation (peak)", "setting": "[4]", "value": 4.6, "unit": "fold increase vs control"},
      {"measurement": "increase of luminescence signal", "setting": "[1]; FICZ 500 nM, 24 h, H1L6 cells", "value": "43 fold of control"},
      {"measurement": "increase in Cyp1a1 protein", "setting": "[5]", "value": 3.5, "unit": "fold"},
      {"measurement": "increase in AhR protein", "setting": "[6]", "value": 2.8, "unit": "fold"}
    ]},
    {"smiles": "COc1c(O)cc2oc3cc(O)c(CC=C(C)C)c(O)c3c(=O)c2c1CCC(C)(C)O", "note": "[Compound 6, garcinone D]", "values": [
      {"measurement": "tBHP induced leakage of FITC-dextran", "setting": "[7]", "value": "dose-dependently inhibited"},
      {"measurement": "inducing effect on other TJ proteins (ZO-2, ZO-3, claudin-1, claudin-4)", "setting": "[8]", "value": "no inducing effect"},
      {"measurement": "ROS level (DCF fluorescence) relative to untreated control", "setting": "[9]", "value": 2, "unit": "fold"},
      {"measurement": "nuclear Nrf2 level", "setting": "[10]", "value": "1.9 fold greater than the control"},
      {"measurement": "increase in occludin protein relative to untreated controls", "setting": "[11]", "value": "22–91%"},
      {"measurement": "nuclear AhR accumulation (peak)", "setting": "[4]", "value": 3.8, "unit": "fold increase vs control"},
      {"measurement": "IC50", "setting": "[12]", "value": "38.5 ± 7.27", "unit": "µM"},
      {"measurement": "increase in HO-1 protein vs control", "setting": "[13]", "value": 37, "unit": "%"},
      {"measurement": "increase in total Nrf2 protein vs control", "setting": "[14]", "value": 40, "unit": "%"},
      {"measurement": "suppression of tBHP-induced ROS production vs tBHP", "setting": "[15]; HT-29, GarD pretreatment (0–25 μM, 6 h), dose-dependent", "value": "25 to 68", "unit": "%"},
      {"measurement": "increase in ZO-1 protein relative to untreated controls", "setting": "[16]", "value": "34–83%"},
      {"measurement": "AhR activation CQ (concentration of quadrupling)", "setting": "[1]; 24 h", "value": "0.142 µM and 0.142 ± 0.008 µM"},
      {"measurement": "AhR activation IC50 (cell viability reduced by half)", "setting": "[17]; H1L6 cells, MTT, max 100 μM, (−) = did not exhibit >50% cell toxicity at the concentration range tested", "value": "without exhibiting >50% H1L6 cell toxicity"},
      {"measurement": "IC50", "setting": "[17]", "value": "> 100", "unit": "µM"},
      {"measurement": "ZO-1 intensity lost to tBHP treatment rescued", "setting": "[18]; HT-29, 2-h pre-treatment GarD 12.5 μM, co-incubation with tBHP 16 h", "value": 45, "unit": "%"},
      {"measurement": "Nrf2 activation CQ (concentration of quadrupling)", "setting": "[2]", "value": "8.0 µM and 8.08 ± 0.07 µM"}
    ]},
    {"smiles": "COc1cc2oc3cc(O)c(OC)c(CC=C(C)C)c3c(=O)c2c(O)c1CC=C(C)C", "note": "[Compound 5, β-mangostin]", "values": [
      {"measurement": "CQ value relative to the rest of the compounds", "setting": "[1]; AhR activation, H1L6 cells", "value": "10–36 times higher"},
      {"measurement": "AhR activation CQ (concentration of quadrupling)", "setting": "[1]; 24 h", "value": "5.125 ± 0.006", "unit": "µM"}
    ]},
    {"smiles": "CC(C)=CCc1c(O)c(CC=C(C)C)c2oc3c(O)ccc(O)c3c(=O)c2c1O", "note": "[Compound 2, gartanin]", "values": [
      {"measurement": "IC50", "setting": "[12]", "value": "63.6 ± 1.94", "unit": "µM"},
      {"measurement": "IC50", "setting": "[17]", "value": "36.5 ± 0.71", "unit": "µM"},
      {"measurement": "Nrf2 activation CQ (concentration of quadrupling)", "setting": "[2]", "value": "9.4 µM and 9.43 ± 1.90 µM"}
    ]},
    {"smiles": "CC(C)(C)c1cc(O)ccc1O", "note": "[tBHQ, tert-butyl hydroquinone, reference compound]", "values": [
      {"measurement": "nuclear Nrf2 level", "setting": "[10]", "value": "Nuclear translocation of Nrf2 was also demonstrated"}
    ]},
    {"smiles": "COc1c(O)cc2oc3cc(O)c(CC=C(C)C)c(O)c3c(=O)c2c1CC=C(C)C", "note": "[Compound 3, α-mangostin]", "values": [
      {"measurement": "Nrf2 activation CQ (concentration of quadrupling)", "setting": "[2]", "value": "16.25 ± 0.46", "unit": "µM"}
    ]},
    {"smiles": "CC(C)(C)OO", "note": "[tBHP, tert-butyl hydroperoxide, reference compound]", "values": [
      {"measurement": "reduction in occludin compared to untreated controls", "setting": "[19]", "value": 28, "unit": "%"},
      {"measurement": "ROS level (DCF fluorescence) relative to untreated control", "setting": "[9]", "value": 4, "unit": "fold"},
      {"measurement": "increase in total ROS levels relative to controls", "setting": "[15]; HT-29, 2 mM tBHP, 4 h", "value": 2, "unit": "fold"},
      {"measurement": "ZO-1 fluorescence intensity", "setting": "[18]; HT-29, tBHP 50 μM, 16 h", "value": "45 % of the control"},
      {"measurement": "reduction in claudin-1 compared to untreated controls", "setting": "[20]", "value": 48, "unit": "%"},
      {"measurement": "reduction in ZO-1 compared to untreated controls", "setting": "[21]", "value": 68, "unit": "%"}
    ]},
    {"smiles": "CC(C)=CCc1c(O)cc2oc3cc(O)c(O)c(CC=C(C)C)c3c(=O)c2c1O", "note": "[Compound 7, γ-mangostin]", "values": [
      {"measurement": "Nrf2 activation CQ (concentration of quadrupling)", "setting": "[2]", "value": "14.93 ± 0.10", "unit": "µM"}
    ]}
  ]
}
